Measurements from ChEMBL document CHEMBL5230144, “Synthesis and Biological Evaluation of Celastrol Derivatives with Improved Cytotoxic Selectivity and Antitumor Activities” (J Nat Prod, 2021).
Active and inactive are the calls of the source. The rule behind the calls is not given here.

Legend:
[1] = target: T1, Heat shock protein HSP 90-beta/Hsp90 co-chaperone Cdc37 (Homo sapiens, UniProt P08238+Q16543); assay: Disruption of His-tagged full length HSP90 (unknown origin)/GST-tagged Cdc37 (unknown origin) measured after 1 hr by HTRF method; format: protein-complex assay
T1 sequence (P08238 whole entry): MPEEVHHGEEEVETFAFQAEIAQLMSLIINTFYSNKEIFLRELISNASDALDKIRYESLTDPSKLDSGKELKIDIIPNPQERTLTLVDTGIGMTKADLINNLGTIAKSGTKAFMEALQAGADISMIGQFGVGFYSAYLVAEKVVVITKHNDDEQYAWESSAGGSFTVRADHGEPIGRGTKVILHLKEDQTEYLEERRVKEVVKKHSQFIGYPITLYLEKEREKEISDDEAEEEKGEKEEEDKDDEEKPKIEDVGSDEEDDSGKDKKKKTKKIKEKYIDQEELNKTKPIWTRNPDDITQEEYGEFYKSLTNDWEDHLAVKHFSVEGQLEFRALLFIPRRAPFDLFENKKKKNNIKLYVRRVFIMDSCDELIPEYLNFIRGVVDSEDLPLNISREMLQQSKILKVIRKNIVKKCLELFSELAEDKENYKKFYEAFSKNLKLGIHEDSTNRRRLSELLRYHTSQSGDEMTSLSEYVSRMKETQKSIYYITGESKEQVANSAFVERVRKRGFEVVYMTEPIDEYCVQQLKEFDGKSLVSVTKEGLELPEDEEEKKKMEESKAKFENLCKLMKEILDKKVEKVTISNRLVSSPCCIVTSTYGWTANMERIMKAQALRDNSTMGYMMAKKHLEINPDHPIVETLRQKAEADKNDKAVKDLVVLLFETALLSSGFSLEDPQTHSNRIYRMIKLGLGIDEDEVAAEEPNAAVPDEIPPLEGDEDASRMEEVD
T1 sequence (Q16543 whole entry): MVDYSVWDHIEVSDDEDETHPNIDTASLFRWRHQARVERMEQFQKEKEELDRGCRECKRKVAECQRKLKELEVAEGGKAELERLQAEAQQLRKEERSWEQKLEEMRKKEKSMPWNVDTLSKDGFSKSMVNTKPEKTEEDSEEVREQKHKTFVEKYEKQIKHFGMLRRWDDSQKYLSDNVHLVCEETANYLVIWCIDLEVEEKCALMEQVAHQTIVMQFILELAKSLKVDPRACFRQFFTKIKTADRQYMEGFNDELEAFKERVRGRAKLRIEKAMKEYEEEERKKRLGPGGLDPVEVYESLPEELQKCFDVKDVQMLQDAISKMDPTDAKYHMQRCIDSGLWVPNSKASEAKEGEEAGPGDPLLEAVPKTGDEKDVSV
How it was run: (§1)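 HTRF in PBS with […], pH 7.3: His-tagged full-length Hsp90 and GST-tagged Cdc37 (each 250 nM final) with compound, 37 °C for 1 h. Anti-GST-Cryptate and anti-6His-XL665 then added for 0.5 h at 37 °C. Time-resolved fluorescence read at ex 320 nm, em 665/620 nm; ratio (665/620) × 10 000.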

A549 = assay: cells; conditions: Homo sapiens, A549, 48 h
[2] = target: T1, Heat shock protein HSP 90-beta/Hsp90 co-chaperone Cdc37; assay: Disruption of His-tagged full length HSP90 (unknown origin)/GST-tagged Cdc37 (unknown origin) at 50 uM measured after 1 hr by HTRF method; format: protein-complex assay; how it was run: as §1
MCF7 = assay: cells; conditions: Homo sapiens, MCF7, 48 h
KB = assay: cells; conditions: Homo sapiens, 48 h
MDA-MB-231 = assay: cells; conditions: Homo sapiens, MDA-MB-231, 48 h
[3] = Cytotoxicity against human mesenchymal bone marrow stem cells measured after 48 hrs by MTT assay; format: toxicity, cell-based
[4] = Toxicity in nude mouse xenografted with human MDA-MB-231 cells assessed as decrease of platelets at 10 mg/kg, po measured after 26 days; format: organism-based; conditions: in vivo, 624 h, time 26 day
How it was run: (§2)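 Female athymic nude mice (5–6 weeks) bore MDA-MB-231 xenografts and were randomized (n = 6) at a mean tumor volume of about 100 mm³. They received 10 mg/kg orally, with vehicle and carboplatin (10 mg/kg) groups. On the final day of administration, a routine blood examination counted white blood cells, red blood cells and platelets, compared against vehicle.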

[5] = Toxicity in nude mouse xenografted with human MDA-MB-231 cells assessed as damage to kidney at 10 mg/kg, po measured after 26 days by Hand E staining method; format: organism-based; conditions: in vivo, 624 h, time 26 day
How it was run: (§3)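 Female athymic nude mice (5–6 weeks) bore MDA-MB-231 xenografts and were randomized (n = 6) once tumors averaged about 100 mm³. They were dosed orally at 10 mg/kg, alongside vehicle and carboplatin (10 mg/kg) groups. On the last day of administration, heart, liver, lungs and kidneys were examined by HE staining.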

[6] = Toxicity in nude mouse xenografted with human MDA-MB-231 cells assessed as damage to lungs at 10 mg/kg, po measured after 26 days by Hand E staining method; format: organism-based; conditions: in vivo, 624 h, time 26 day; how it was run: as §3
[7] = Toxicity in nude mouse xenografted with human MDA-MB-231 cells assessed as decrease of white blood cells at 10 mg/kg, po measured after 26 days; format: organism-based; conditions: in vivo, 624 h, time 26 day; how it was run: as §2
HUVEC = assay: Antimigratory activity against human HUVEC cells assessed as inhibition of cell migration at 0.1 uM measured after 12 to 24 hrs by wound scratch assay; format: functional, cell-based; conditions: time 12-24 hrs
How it was run: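 HUVEC monolayers were scratched and treated, with wound closure imaged at 0, 12 and 24 h. Migration was quantified as a migration ratio relative to 0 h.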

[8] = Toxicity in nude mouse xenografted with human MDA-MB-231 cells assessed as decrease of red blood cells at 10 mg/kg, po measured after 26 days; format: organism-based; conditions: in vivo, 624 h, time 26 day; how it was run: as §2
[9] = Toxicity in nude mouse xenografted with human MDA-MB-231 cells assessed as damage to heart at 10 mg/kg, po measured after 26 days by Hand E staining method; format: organism-based; conditions: in vivo, 624 h, time 26 day; how it was run: as §3
[10] = Toxicity in nude mouse xenografted with human MDA-MB-231 cells assessed as damage to liver at 10 mg/kg, po measured after 26 days by Hand E staining method; format: organism-based; conditions: in vivo, 624 h, time 26 day; how it was run: as §3
[11] = Toxicity in nude mouse xenografted with human MDA-MB-231 cells assessed as decrease of body weight at 10 mg/kg, po measured after 26 days; format: organism-based; conditions: in vivo, 624 h, time 26 day
How it was run: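 Female athymic nude mice, 5−6 weeks old, carrying MDA-MB-231 xenografts; randomized at about 100 mm³ tumor volume, n = 6 per group. Groups were vehicle, carboplatin 10 mg/kg, celastrol 10 mg/kg and test compound 10 mg/kg oral. Body weight tracked from day 16 to day 26; blood counts taken on the last day.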

Row | Structure (SMILES) | IC50 (A549) [µM] | inhibition [2] [%] | IC50 (MCF7) [µM] | IC50 (KB) [µM] | IC50 (MDA-MB-231) [µM] | IC50 at 48 h [3] [µM] | other results
1 | CC1=C(O)C(=O)C=C2C1=CC=C1[C@@]2(C)CC[C@@]2(C)[C@@H]3C[C@](C)(C(=O)OCC4CCCCC4)CC[C@]3(C)CC[C@]12C | – | – | – | – | – | – | IC50 [1]: 2.9 µM
2 | CCCOC(=O)[C@]1(C)CC[C@]2(C)CC[C@]3(C)C4=CC=C5C(=CC(=O)C(O)=C5C)[C@]4(C)CC[C@@]3(C)[C@@H]2C1 | 1.1 | 87.4 | 0.5 | 0.6 | 0.8 | – | –
3 | CC1=C(O)C(=O)C=C2C1=CC=C1[C@@]2(C)CC[C@@]2(C)[C@@H]3C[C@](C)(C(=O)OCc4ccccc4)CC[C@]3(C)CC[C@]12C | 1.3 | 90.1 | 0.7 | 0.6 | 0.4 | 1 | IC50 [1]: 2.4 µM
4 | CCCCOC(=O)[C@]1(C)CC[C@]2(C)CC[C@]3(C)C4=CC=C5C(=CC(=O)C(O)=C5C)[C@]4(C)CC[C@@]3(C)[C@@H]2C1 | 1.3 | 86 | 0.6 | 0.6 | 0.9 | – | –
5 | CC1=C(O)C(=O)C=C2C1=CC=C1[C@@]2(C)CC[C@@]2(C)[C@@H]3C[C@](C)(C(=O)OCCCl)CC[C@]3(C)CC[C@]12C | 6.3 | 87 | 1.8 | 1.9 | 0.8 | – | –
6 | CC1=C(O)C(=O)C=C2C1=CC=C1[C@@]2(C)CC[C@@]2(C)[C@@H]3C[C@](C)(C(=O)O)CC[C@]3(C)CC[C@]12C [CELASTROL] | 1.8 | 82.3 | 1.2 | 1.7 | 0.9 | 0.7 | Activity [4]: Toxic; Activity [5]: Toxic; Activity [6]: Toxic; Activity [7]: Toxic; Activity (HUVEC): inactive; Activity [8]: Toxic; Activity [9]: Toxic; Activity [10]: Toxic
7 | CC1=C(O)C(=O)C=C2C1=CC=C1[C@@]2(C)CC[C@@]2(C)[C@@H]3C[C@](C)(C(=O)OCc4cccc(C)c4)CC[C@]3(C)CC[C@]12C | – | – | – | – | – | – | IC50 [1]: 6.2 µM
8 | C#CCOC(=O)[C@]1(C)CC[C@]2(C)CC[C@]3(C)C4=CC=C5C(=CC(=O)C(OC(=O)N6CCC(N7CCCCC7)CC6)=C5C)[C@]4(C)CC[C@@]3(C)[C@@H]2C1 | – | – | – | – | 0.2 | 2.8 | Activity [4]: Non-Toxic; Activity [5]: Non-Toxic; Activity [6]: Non-Toxic; Activity [7]: Non-Toxic; Activity [8]: Non-Toxic; Activity [9]: Non-Toxic; Activity [11]: Toxic; Activity [10]: Non-Toxic
9 | COCCCOC(=O)[C@]1(C)CC[C@]2(C)CC[C@]3(C)C4=CC=C5C(=CC(=O)C(O)=C5C)[C@]4(C)CC[C@@]3(C)[C@@H]2C1 | 1 | 88.8 | 0.6 | 0.6 | 0.4 | – | –
10 | COCCOC(=O)[C@]1(C)CC[C@]2(C)CC[C@]3(C)C4=CC=C5C(=CC(=O)C(O)=C5C)[C@]4(C)CC[C@@]3(C)[C@@H]2C1 | – | – | – | – | – | – | IC50 [1]: 6.7 µM
11 | CC1=C(O)C(=O)C=C2C1=CC=C1[C@@]2(C)CC[C@@]2(C)[C@@H]3C[C@](C)(C(=O)OCCBr)CC[C@]3(C)CC[C@]12C | 1.6 | 86.3 | 1.1 | 1 | 0.1 | – | –
12 | CCOC(=O)[C@]1(C)CC[C@]2(C)CC[C@]3(C)C4=CC=C5C(=CC(=O)C(O)=C5C)[C@]4(C)CC[C@@]3(C)[C@@H]2C1 | 1.7 | 85.7 | 1 | 1 | 0.7 | – | –
13 | CC1=C(O)C(=O)C=C2C1=CC=C1[C@@]2(C)CC[C@@]2(C)[C@@H]3C[C@](C)(C(=O)OCCC(C)C)CC[C@]3(C)CC[C@]12C | 4.2 | 87.8 | 2 | 1.9 | 1.1 | – | –
14 | C#CCOC(=O)[C@]1(C)CC[C@]2(C)CC[C@]3(C)C4=CC=C5C(=CC(=O)C(OC(=O)/C=C/C)=C5C)[C@]4(C)CC[C@@]3(C)[C@@H]2C1 | – | – | – | – | 0.5 | 3 | –
15 | C#CCOC(=O)[C@]1(C)CC[C@]2(C)CC[C@]3(C)C4=CC=C5C(=CC(=O)C(OC(=O)CCC)=C5C)[C@]4(C)CC[C@@]3(C)[C@@H]2C1 | – | – | – | – | 0.4 | 2.6 | –
16 | C#CCOC(=O)[C@]1(C)CC[C@]2(C)CC[C@]3(C)C4=CC=C5C(=CC(=O)C(OC(=O)/C=C/c6cccc(C)c6)=C5C)[C@]4(C)CC[C@@]3(C)[C@@H]2C1 | – | – | – | – | 0.4 | 2.9 | –
17 | C#CCOC(=O)[C@]1(C)CC[C@]2(C)CC[C@]3(C)C4=CC=C5C(=CC(=O)C(OC(=O)N6CCN(c7ccc(Cl)cc7)CC6)=C5C)[C@]4(C)CC[C@@]3(C)[C@@H]2C1 | – | – | – | – | 0.2 | 1.6 | –
18 | COC(=O)[C@]1(C)CC[C@]2(C)CC[C@]3(C)C4=CC=C5C(=CC(=O)C(O)=C5C)[C@]4(C)CC[C@@]3(C)[C@@H]2C1 [PRISTIMERIN] | 1.1 | 83.1 | 0.9 | 0.9 | 0.8 | – | –
19 | C#CCOC(=O)[C@]1(C)CC[C@]2(C)CC[C@]3(C)C4=CC=C5C(=CC(=O)C(OC(=O)N6CCN(c7ccccc7Cl)CC6)=C5C)[C@]4(C)CC[C@@]3(C)[C@@H]2C1 | – | – | – | – | 0.2 | 1.9 | –
20 | C#CCOC(=O)[C@]1(C)CC[C@]2(C)CC[C@]3(C)C4=CC=C5C(=CC(=O)C(OC(=O)N(C)CCC)=C5C)[C@]4(C)CC[C@@]3(C)[C@@H]2C1 | – | – | – | – | 0.3 | 0.9 | –
21 | C#CCOC(=O)[C@]1(C)CC[C@]2(C)CC[C@]3(C)C4=CC=C5C(=CC(=O)C(OC(=O)N(CCC)CCC)=C5C)[C@]4(C)CC[C@@]3(C)[C@@H]2C1 | – | – | – | – | 0.3 | 0.9 | –
22 | C#CCOC(=O)[C@]1(C)CC[C@]2(C)CC[C@]3(C)C4=CC=C5C(=CC(=O)C(O)=C5C)[C@]4(C)CC[C@@]3(C)[C@@H]2C1 | – | – | – | – | – | – | IC50 [1]: 1.7 µM
23 | C#CCOC(=O)[C@]1(C)CC[C@]2(C)CC[C@]3(C)C4=CC=C5C(=CC(=O)C(OC(=O)c6ccc(F)cc6)=C5C)[C@]4(C)CC[C@@]3(C)[C@@H]2C1 | – | – | – | – | 0.4 | 2 | –
24 | CC1=C(O)C(=O)C=C2C1=CC=C1[C@@]2(C)CC[C@@]2(C)[C@@H]3C[C@](C)(C(=O)OCc4ccccc4C)CC[C@]3(C)CC[C@]12C | – | – | – | – | – | – | IC50 [1]: 10 µM
25 | C#CCOC(=O)[C@]1(C)CC[C@]2(C)CC[C@]3(C)C4=CC=C5C(=CC(=O)C(OC(=O)N6CCN(c7ccccc7OC)CC6)=C5C)[C@]4(C)CC[C@@]3(C)[C@@H]2C1 | – | – | – | – | 0.3 | 1.8 | –
26 | C#CCOC(=O)[C@]1(C)CC[C@]2(C)CC[C@]3(C)C4=CC=C5C(=CC(=O)C(OC(=O)N(C)CCCC)=C5C)[C@]4(C)CC[C@@]3(C)[C@@H]2C1 | – | – | – | – | 0.3 | 1 | –
27 | C#CCOC(=O)[C@]1(C)CC[C@]2(C)CC[C@]3(C)C4=CC=C5C(=CC(=O)C(OC(=O)c6ccc(Br)cc6)=C5C)[C@]4(C)CC[C@@]3(C)[C@@H]2C1 | – | – | – | – | 0.3 | 2.2 | –
28 | C=CCOC(=O)[C@]1(C)CC[C@]2(C)CC[C@]3(C)C4=CC=C5C(=CC(=O)C(O)=C5C)[C@]4(C)CC[C@@]3(C)[C@@H]2C1 | 0.8 | 89.9 | 0.4 | 0.3 | 0.8 | – | –
29 | C#CCOC(=O)[C@]1(C)CC[C@]2(C)CC[C@]3(C)C4=CC=C5C(=CC(=O)C(OC(=O)N(C)CC)=C5C)[C@]4(C)CC[C@@]3(C)[C@@H]2C1 | – | – | – | – | 0.3 | 3 | –
